KCC2 mod: KCC2 (human) Cl- transport modulation; KCC2 cells, thallium flux FluoZin-2 fluorescence; B-score of Tl+ flux slope (higher = more flux/activation; lower = inhibition) at 10 µM; 190,000 compounds, 2.2% hits;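 active means thallium flux slope and its plate-corrected score both differing from the plate sample mean at a set confidence after two filtering rounds, in either direction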;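 further: slope of fluorescence scaled to starting intensity during 10 to 20 s after thallium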
Arbovirus inh: antivirals against arbovirus infection | arbovirus infection cell-based antiviral screen | inhibition, % at 10 µM | 200,000 compounds, 0.37% hits | AID 1251; in the data active means inhibition above about 30%
MDM2 E3 inh: inhibitors of human Mdm2 E3 ubiquitin ligase; 210,000 compounds, 0.11% hits; signal enhancement, % at 5 µM; cell-based MDM2 ubiquitination luciferase reporter, 2 h; 0 = plate control, 100 = twice control, blank-subtracted; AID 1230;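 active means signal enhancement of 30% or more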;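 further: luminescence tracks abundance of the self-degrading MDM2-luciferase fusion protein; higher signal means inhibition of MDM2 E3 ligase activity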
Target sequence (Q00987 whole entry, looked up, the tested form may be a part): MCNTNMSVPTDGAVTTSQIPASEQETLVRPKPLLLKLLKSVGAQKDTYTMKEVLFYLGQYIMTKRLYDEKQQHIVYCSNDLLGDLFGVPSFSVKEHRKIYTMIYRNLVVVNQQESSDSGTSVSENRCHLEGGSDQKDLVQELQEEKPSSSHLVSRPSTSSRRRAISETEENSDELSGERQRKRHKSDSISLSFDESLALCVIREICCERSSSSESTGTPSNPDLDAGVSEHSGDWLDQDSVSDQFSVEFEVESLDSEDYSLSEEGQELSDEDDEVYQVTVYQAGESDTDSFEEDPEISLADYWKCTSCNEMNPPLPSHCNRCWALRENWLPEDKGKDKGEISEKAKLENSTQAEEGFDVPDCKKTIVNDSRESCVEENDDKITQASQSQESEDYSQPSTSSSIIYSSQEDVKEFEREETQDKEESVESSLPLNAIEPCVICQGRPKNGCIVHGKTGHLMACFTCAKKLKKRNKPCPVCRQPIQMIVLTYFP
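Buffer or medium: Cells held in DMEM | Assay system: Stable mammalian line carrying autodegrading MDM2–luciferase fusion reporter | Quantity: 2000 cells/well | Times: 4 h settle plus 2 h compound, 37 °C | Doses: One concentration, 5 µM, with 0.2% DMSO | Technique: Luminescence with SteadyLite reagent, 15 min at room temperature | Benchmarks: Plate controls and plate blanks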
PKD1 inh: inhibitors of human PKD1 kinase. Q15139. PKD1 kinase fluorescence polarization assay. inhibition, % (no concentration beside the values). 200,000 compounds, 0.056% hits; in the data active means inhibition above about 50%
m-calpain inh: inhibitors of pig calpain II; purified calpain II, fluorogenic peptide substrate, 30 min; inhibition, % at 16 µM; 220,000 compounds, 0.37% hits; AID 1236;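 active means inhibition above about 50%, limit read from the data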
ROMK mod: modulators of human ROMK potassium channel | Tet-inducible ROMK, thallium flux fluorescence; actives lie on both sides | AID 1918 | B-score at 10 µM | 130,000 compounds, 2% hits;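 active means signal ratio slope over the read window, or its plate-corrected B-score, at least 3 SD from the plate mean, either direction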;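 further: B-score of the F/F0 ratio slope over 7 to 12 s after thallium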
KCC2 secondary: KCC2 (human) modulation, secondary assay. normalised thallium flux (F/F0 slope) at 10 µM. AID 1713. HEK293-KCC2, thallium flux, FluoZin2 fluorescence; active compounds read high. 3,700 compounds, 15% hits. shares compounds with KCC2 mod;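 active means thallium flux slope above the same plate's solvent-only control mean plus 3 SD; inconclusive means the two replicate wells disagree; inactive means no significant difference from solvent-only control wells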
KCC2 bumet counter: thallium flux despite bumetanide block in KCC2 cells, secondary assay 3; shares compounds with KCC2 mod; HEK293-KCC2 + bumetanide/ouabain, thallium flux FluoZin2; active compounds read high; AID 1714; normalized thallium flux at 10 µM; 3,700 compounds, 49% hits;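 active means thallium entry rate above the same plate's blocked-transporter control wells by more than 3 SD; inconclusive means the two repeat wells disagree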;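 further: raw slope of fluorescence over initial fluorescence between 10 and 20 s after thallium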
KCC2 secondary2: confirmation of human KCC2 transport modulators; 3,700 compounds, 23% hits; HEK293-KCC2, thallium flux FluoZin2 fluorescence; actives lie on both sides; F/F0 rise rate, 10–20 s post-thallium; normalized thallium flux at 10 µM; shares compounds with KCC2 mod;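 active means thallium flux slope more than 3 SD above or below the plate's solvent-only control mean, mostly below; inconclusive means the two repeat wells disagreed; inactive means no significant shift from solvent-only controls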;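 further: raw slope with 0.1% DMSO as baseline and bumetanide as block control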
HEK counter1: parental HEK flux effect, counter-screen. shares compounds with KCC2 mod. HEK293 parental cells, thallium flux FluoZin2, ouabain; baseline-ratio fluorescence slope, 10–20 s after thallium. thallium flux rate (normalised fluorescence) at 10 µM. 3,700 compounds, 46% hits;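 active means thallium flux rate significantly above the same plate's solvent-only control wells, beyond their mean plus 3 SD; inconclusive means the two replicate wells gave conflicting results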
KCC2 ouabain: modulates human KCC2 on retest with ouabain. 3,700 compounds, 48% hits. shares compounds with KCC2 mod. HEK293-KCC2, thallium flux FluoZin2 fluorescence; bidirectional: low = inhibitor, high = activator. raw Tl+ flux slope (below DMSO = inhibition, above = activation) at 10 µM;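 active means thallium flux slope beyond 3 SD from same-plate DMSO control mean in most replicates, usually higher, sometimes lower; inconclusive means repeat tests gave conflicting results; inactive means no significant difference from controls in most replicates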;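 further: slope of initial-normalized fluorescence between seconds 10 and 20 after thallium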
HEK counter2: counter-screen for KCC2 modulators: effect in parental HEK293 cells; thallium flux FluoZin-2 fluorescence slope; 3,700 compounds, 33% hits; shares compounds with KCC2 mod; AID 1718; thallium flux slope at 10 µM;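 active means thallium flux slope above the same plate's solvent-control mean plus 3 SD in both duplicate wells; inconclusive means duplicate wells that disagreed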;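 further: run without ouabain in cells lacking the KCC2 cotransporter; slope of fluorescence scaled to its starting value between 10 and 20 s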
* = called active by the depositor; ? = inconclusive; . = not tested or not shown. Rows were chosen to be rich in hits. Some 3.7% of all compounds tested hit in one or more screens of this group.

SMILES	KCC2 mod	Arbovirus inh	MDM2 E3 inh	PKD1 inh	m-calpain inh	ROMK mod	KCC2 secondary	KCC2 bumet counter	KCC2 secondary2	HEK counter1	KCC2 ouabain	HEK counter2
CCOC(=O)c1cnc(-n2nc(C)cc2C)nc1NNc1ncc(-c2ccccc2)cn1	8.5*	.	-9	.	-3	.	0.0067	0.024*	0.032	0.017*	0.027*	0.021*
S=C(N/N=C/c1cccs1)NC1CC2CCC1C2 (stereo unspecified)	19*	.	-27	.	29	.	0.017*	0.066*	0.038	0.027*	?	0.016*
CCOC(=O)c1cc2c(ccn2-c2ccc(F)cc2)n1CC(=O)N(CC)CC	-5.5*	-14	-1	-3	-183	-0.91	0.015	0.0036	0.023*	?	0.012*	0.009
O=C(NCC1OCCc2ccccc21)c1cc(COc2c(F)cccc2F)on1 (stereo unspecified)	-6*	0	-20	-1	39	-0.85	0.0055	0.0044	?	?	0.013*	0.011
COc1ccc(-c2cc(CS(=O)(=O)c3ccccc3)on2)cc1	-0.1	0	-23	-7	3	-0.12	.	.	.	.	.	.
O=c1oc(-c2ccc(F)cc2)nc2ccsc12	.	-8	.	5	5	0.69	0.0061	0.005	0.032	?	0.017*	0.01
Cc1ccc(-n2nc(C(=O)O)cc2-c2ccc(Cl)cc2)cc1	-3.7*	-10	0	2	14	0.16	0.0093	0.0066	0.036	0.0039	0.017*	0.011
COc1ccccc1-c1cc(C(F)(F)F)c(C#N)c(=O)[nH]1	-2.4	19	-7	6	-373	0.63	.	.	.	.	.	.
Cc1ccc(/C(O)=C2/C(=O)C(=O)N(CCN3CCOCC3)C2c2ccccn2)cc1 (stereo unspecified)	2.7*	-3	-15	-5	-13	.	0.0079	?	0.033	?	0.026	0.01
O=C(Nc1ccccc1)C12CC3CC(C1)CC(n1cnc([N+](=O)[O-])n1)(C3)C2	0.026	6	-29	-4	-6	.	.	.	.	.	.	.
Cc1ccc(OC(C)C(=O)Nc2ccc(C)c(S(=O)(=O)Nc3ccc(C)cc3C)c2)cc1 (stereo unspecified)	-0.41	-17	-1	0	4	-0.35	.	.	.	.	.	.
COc1ccc(-c2nnc(SCC(=O)N3CCc4ccccc4C3)o2)cc1	-3.5*	3	-12	4	27	-0.82	?	0.0051	0.033	?	0.016*	0.011
CCN(CC)CCN(Cc1cc2ccc(C)c(C)c2[nH]c1=O)C(=S)NCc1ccco1	0.65	-18	4	6	-6	0.55	.	.	.	.	.	.
CCc1nn(C(C)C(=O)N2CCc3ccccc3C2)c(=O)c2cc3occc3n12 (stereo unspecified)	-5.9*	3	-1	5	-20	.	?	0.0041	0.022*	0.0061*	0.012*	?
COc1ccc(C(=O)N2CCCC(c3ccccc3)C2)cc1 (stereo unspecified)	-4.8*	-2	-13	-7	-9	-1	0.0053	0.0073*	0.025*	0.0072	?	0.011
O=C(CN1C(=O)C2C3C=CC(C3)C2C1=O)NCCN1CCCc2ccccc21 (stereo unspecified)	4.5*	-1	-2	6	-44	.	0.0076	0.006	0.031	0.0069	0.021	0.0096
CCN1CCN(C(=O)CCCCCn2c(=O)[nH]c3cc(C(=O)OC)ccc3c2=O)CC1	0.41	19	-8	-8	-89	.	.	.	.	.	.	.
CC(C)(C)NC(=O)c1sccc1C(=O)O	-0.72	7	19	1	-39	.	.	.	.	.	.	.
Cc1cc(C(C)(C)C)ccc1OCCN1CCCC1	.	-5	-3	9	-8	0	0.0087	0.006	0.029	0.0067	0.02	?
COc1ccc(N(CC(=O)Nc2cccc(C)c2C)S(=O)(=O)c2c(C)n[nH]c2C)cc1	.	-6	-15	-5	34	-1.2	0.019	0.0051	0.024*	0.0075	0.015	0.01
CCOC(=O)CCCNC(=O)COC(=O)c1ccc(O)cc1	-1.1	8	-28	-9	-21	-1	.	.	.	.	.	.
CCOC(=O)c1c(-c2ccccc2)csc1NC(=O)c1nn(CC)cc1Br	0.054	25	-20	-1	-82	.	.	.	.	.	.	.
Cc1ccccc1C(=O)NC(CC(C)C)C(=O)Nc1ccc(S(N)(=O)=O)cc1 (stereo unspecified)	1.5	-2	-9	-5	7	-0.44	.	.	.	.	.	.
NC1=NC[C@@H](Cc2ccc(O)cc2)N1CCc1cc(C(F)(F)F)cc(C(F)(F)F)c1	-3.2*	.	-1	.	33	.	0.0056	0.0045	0.022*	0.0076	0.014*	0.0096
COc1ccc(/C=N/NC(=O)c2ccn[nH]2)cc1CN1CCOCC1	0.98	.	-4	.	1	.	.	.	.	.	.	.
SMILES	KCC2 mod	Arbovirus inh	MDM2 E3 inh	PKD1 inh	m-calpain inh	ROMK mod	KCC2 secondary	KCC2 bumet counter	KCC2 secondary2	HEK counter1	KCC2 ouabain	HEK counter2
O=C(Cn1c(=O)sc2ccccc21)Nc1ccccc1	6.7*	6	-6	4	-25	-0.013	0.0064	0.0044	0.033	0.0078	0.02	0.01
O=C(Nc1ccc(Cl)cn1)C1CCCN1S(=O)(=O)c1ccc(Cl)cc1 (stereo unspecified)	.	-4	-15	-8	13	0.58	0.0082	0.007	0.033	?	0.024	0.0099
O=C(NC(=S)Nc1ccccc1C(F)(F)F)c1ccccc1F	99*	-1	0	7	-16	.	0.0074	0.087*	0.052*	0.055*	0.067*	0.052*
CCCn1c(NC(=S)Nc2ccccc2)nc2ccccc21	28*	2	15	-9	10	0.27	?	0.018*	0.03	0.0092*	0.038*	0.0094
O=c1c2ccccc2[nH]c(=S)n1CCN1CCc2ccccc2C1	58*	.	.	.	-4	.	0.018*	0.13*	0.03	0.036*	0.069*	0.015*
COc1ccc(C2/C=C\CN(CC3CC3)CC(=O)N2Cc2ccc(F)cc2)cc1 (stereo unspecified)	-3.4*	.	-4	.	13	.	0.007	0.0063	0.031	0.0073	0.017*	0.011
COC(=O)c1ccc2c(=O)n(Cc3ccco3)c(SCC(=O)Nc3cc(C)on3)nc2c1	-0.49	-5	-10	-4	5	0.0092	.	.	.	.	.	.
Cc1ccccc1N1CC(=O)N(c2ccccc2C)CC1=O	1.3	0	-15	1	-39	.	.	.	.	.	.	.
CN1C[C@@H]2C[C@@H](c3ccc(C#CC(C)(C)O)s3)N3CCC[C@@]23C1=O	-0.37	4	-6	-5	-17	0.057	.	.	.	.	.	.
COc1ccc(C)cc1NC(=O)CN(c1ccc(F)cc1)S(C)(=O)=O	-0.038	-4	-4	-8	12	.	.	.	.	.	.	.
Cc1ccc(NC(=O)CN2CCN(CCN=CC3=C(O)CC(c4ccc(C)cc4)CC3=O)CC2)cc1 (stereo unspecified)	-0.54	6	-1	2	-7	-0.76	.	.	.	.	.	.
